Sampled rows, rich in hits. Any-hit rate of the full collection: about 6.4%.
TbMetRS inhib: Trypanosoma brucei MetRS inhibition; purified T. brucei MetRS, ATP depletion, Kinase-Glo luminescence; inhibition, % at 11.9 µM; hit rate 0.4% among 360,000; AID 624268;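 active = inhibition above a per-plate cutoff of the control wells' mean inhibition plus 3 SD, cut at about 5.5% in these data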
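System: purified T. brucei MetRS enzyme / Detection: Kinase-Glo luciferase luminescence reporting remaining unconsumed ATP / Medium: HEPES buffer with MgCl2, KCl, DTT, spermine, BSA, pyrophosphatase / Replication: singlicate, one well per compound / Evaluation: percent inhibition relative to median high and low control wells / Schedule: 2 h aminoacylation at 25 °C after 15 min preincubation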
WT yeast gro inh: growth inhibition of WT yeast, mitochondrial fusion screen | hit rate 2.1% among 190,000 | AID 1362 | mitochondrial fusion phenotypic screen, WT strain | inhibition, % at 10 µM; in the data active = inhibition above about 58%; tested in S. cerevisiae
EBV gp42 block: inhibitors of Epstein-Barr virus glycoprotein 42. hit rate 0.42% among 220,000. inhibition, % (tested at 21.74 µM). Fluorescence polarization binding assay, mP read-out; in the data active = inhibition above about 50%
Target sequence (Q1HVG2 whole entry, looked up): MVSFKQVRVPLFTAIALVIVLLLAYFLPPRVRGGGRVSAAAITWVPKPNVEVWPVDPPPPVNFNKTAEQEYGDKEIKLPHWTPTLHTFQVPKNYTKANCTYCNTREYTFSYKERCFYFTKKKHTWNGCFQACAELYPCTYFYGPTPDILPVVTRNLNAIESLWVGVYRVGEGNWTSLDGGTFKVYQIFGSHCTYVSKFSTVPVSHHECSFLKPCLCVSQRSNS
CHOP inh: CHOP inhibition in unfolded protein response | CHO-K1 CHOP-promoter luciferase, tunicamycin-induced, 15-18 h | inhibition, % at 10 µM | hit rate 3.8% among 220,000 | AID 2732;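 active = compounds that reduced the stress-induced luciferase reporter signal by more than about 70% of percent inhibition, limit read from the data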
NR3A LBD binder: modulates the human NR3A ligand-binding domain. NR3A LBD differential scanning fluorimetry, Tm shift; 0% = protein alone, 100% = glycine-bound protein. Tm shift relative to glycine control, % at 25 µM. hit rate 2.5% among 340,000;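 active = melting temperature shift of at least 10% of the positive control shift, at one fixed dose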
MPTP inh: permeability transition pore inhibition. isolated mouse mitochondria, Ca2+ swelling absorbance, 30 min. inhibition, % at 10 µM. hit rate 1.4% among 360,000. AID 602449;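 active = inhibition of 50% or more, scaled per plate between neutral and stimulator controls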
Rh123 counter: mitochondrial membrane potential, counter-screen. inhibition, % at 10 µM. shares compounds with MPTP inh. hit rate 78% among 5,000. isolated mitochondria, Rhodamine 123 fluorescence; in the data active = inhibition above about 22%
MPTP swell DR: MPTP inhibition, dose response swelling confirmation; IC50, µM; hit rate 58% among 780; isolated mitochondria swelling, absorbance; shares compounds with MPTP inh; AID 651561; in the data active = IC50 below about 20 µM
MPTP counter DR: counter-screen for mitochondrial permeability transition pore inhibitors, dose response; shares compounds with MPTP inh; isolated mitochondria counterscreen, fluorescence read-out; IC50, µM; hit rate 49% among 780; in the data active = IC50 below about 80 µM
Large screens that a line does not name were inactive (follow-up assays come after a bar, where shown); ! = not confirmed by another sample.

CC(C)(C)c1ccc(OCC(=O)Nc2ccncc2)cc1	MPTP inh 104.9 (no result: WT yeast gro inh, EBV gp42 block, CHOP inh) | Rh123 counter 73.9
CC(=O)Nc1ccc(NC(=O)Cn2cc3c(n2)CCC(C)C3)cc1 (stereo not given)	none (no result: TbMetRS inhib, NR3A LBD binder, MPTP inh)
Cc1ccc(NS(=O)(=O)c2sc3ccc(Cl)cc3c2C)cc1	NR3A LBD binder 16, MPTP inh 66 (no result: WT yeast gro inh) | Rh123 counter 63
Cc1ccc(C)c(NC(=O)C2C(c3ccccc3)C2(Cl)Cl)c1 (stereo not given)	MPTP inh 75.7 | Rh123 counter 88.9
Cc1ccc(/C=N/NS(=O)(=O)c2ccc([N+](=O)[O-])cc2)o1	none
CC1CCC(NC(=O)c2cccc(S(=O)(=O)N3CCN(C)CC3)c2)CC1 (stereo not given)	none (no result: WT yeast gro inh, EBV gp42 block, CHOP inh)
COc1ccc(Nc2nc(S(=O)(=O)c3ccc(C)cc3)c(Cl)s2)cc1	MPTP inh 59 | Rh123 counter 76
COc1ccc(CC(=O)OCC(=O)c2ccc[nH]2)cc1	none (no result: WT yeast gro inh, EBV gp42 block, CHOP inh)
O=C1CSC(c2ccc(Cl)cc2Cl)N1c1ccccn1 (stereo not given)	none
CCCCN1C(=O)c2ccc(C(=O)Nc3ccc(C)c(S(=O)(=O)N(C)C)c3)cc2C1=O	MPTP inh 69 | Rh123 counter 69
COc1ccc2c(c1)cc(C(O)c1ccccn1)n2S(=O)(=O)c1ccccc1 (stereo not given)	none
CCOc1ccc(NC(=S)N(CCc2c(C)[nH]c3ccc(C)cc23)Cc2ccncc2)cc1	none
Fc1ccc(Nc2c3c(nc4ccccc24)CCC3)cc1	MPTP inh 70 | Rh123 counter 84
CC1=NN(c2ccc(C)cc2)C(=O)/C1=C/c1ccc(-c2cc([N+](=O)[O-])ccc2O)o1	MPTP inh 102 (no result: WT yeast gro inh, EBV gp42 block, CHOP inh) | Rh123 counter 46
CC1(C)CC(=O)C2=C(C1)NC1=C(C(=O)c3ccccc31)C2c1ccc(Cl)cc1 (stereo not given)	MPTP inh 98 | Rh123 counter 52
O=[N+]([O-])c1ccccc1S(=O)(=O)Nc1nc2ccccc2s1	none (no result: WT yeast gro inh, EBV gp42 block, CHOP inh)
O=C(COC(=O)CNS(=O)(=O)c1cc(C(F)(F)F)ccc1Cl)NC1CC1	none (no result: WT yeast gro inh, EBV gp42 block, CHOP inh)
CC(C)(C)c1ccc(C(=O)N/N=C/c2cccc(Cl)c2)cc1	MPTP inh 81 | Rh123 counter 84
COc1ccc(N2CCN(C(=O)CNC(=O)c3cccc(Br)c3)CC2)cc1	none (no result: WT yeast gro inh, EBV gp42 block, CHOP inh)
CCOC(=O)c1c(NC(=O)C2CCCO2)sc(C(=O)OC(C)(C)C)c1C (stereo not given)	none
COc1ccccc1CN(C)CC(=O)Nc1cccc2ccccc12	none (no result: WT yeast gro inh, EBV gp42 block, CHOP inh)
C=CCn1cccc(/C=C/C(=O)c2ccc(C(C)(C)C)cc2)c1=S	MPTP inh 77 | Rh123 counter inactive
Cc1nn2cc(-c3ccc(N)cc3)nc2s1	none
Cc1ccc(CNC(=O)C2CCN(S(=O)(=O)c3cnc[nH]3)CC2)cc1	none
Cc1ccc(C)c(-c2cc(C(=O)NNC(=S)NCC(C)C)c3ccccc3n2)c1	NR3A LBD binder 12.2, MPTP inh 86.6 | Rh123 counter 80.2
CCCCOc1ccc(C(=O)Nc2ccncc2)cc1	MPTP inh 101.5 (no result: CHOP inh) | Rh123 counter 110.7
CC1(C)Nc2ccccc2C(=O)N1NS(=O)(=O)c1ccccc1	none
Cc1cccc(-c2nsc(SCC(=O)Nc3ccc4c(c3)OCO4)n2)c1	MPTP inh 54.1 | Rh123 counter 65.0
CC(C)(C)c1ccc(C(=O)CCC(=O)NCc2ccccc2)cc1	none (no result: WT yeast gro inh, EBV gp42 block, CHOP inh)
COc1cc(C(=O)NCCOc2cc(C)ccc2C(C)C)cc(OC)c1OC	MPTP inh 57 (no result: WT yeast gro inh, EBV gp42 block, CHOP inh) | Rh123 counter 64
CCC1CCCCN1C(=O)CSc1nnc(-c2cccc(Cl)c2)o1 (stereo not given)	none
CN(Cc1cccnc1)C(=O)c1cc(COc2ccc3c(c2)CCCC3)on1	MPTP inh 67.2 (no result: WT yeast gro inh, EBV gp42 block, CHOP inh) | Rh123 counter 85.2
CCCOc1cccc(-c2cc(C(=O)NNC(=S)NCC)c3ccccc3n2)c1	NR3A LBD binder 14.2, MPTP inh 50.2 | Rh123 counter 55.7
O=[N+]([O-])/C(C=Nc1ccccc1O)=C\Nc1ccccc1O	MPTP inh 83 (no result: WT yeast gro inh) | Rh123 counter inactive
COc1ccc(C2Nc3ccccc3C(=O)N2c2ccc(C)cc2)cc1Cn1nnc2ccccc21 (stereo not given)	none
CC(C)(C)c1nnc(NC(=O)Nc2ccc(Cl)cc2)s1	MPTP inh 58.0 (no result: WT yeast gro inh) | Rh123 counter 85.6
CCSc1nsc(NC(=O)Nc2cccc(F)c2)n1	NR3A LBD binder 32, MPTP inh 98 (no result: WT yeast gro inh, EBV gp42 block, CHOP inh) | Rh123 counter 80
Cc1ccc(CN2C(=O)N/C(=C\c3ccc(-c4ccc(C(=O)O)cc4C)o3)C2=O)cc1	none (no result: WT yeast gro inh)
CCn1nc([N+](=O)[O-])c2c(-c3nc4ccccc4o3)c(N)n(CCCOC)c2c1=O	none
COc1cccc(NC(=O)Nc2ccc3nsnc3c2)c1	NR3A LBD binder 37, MPTP inh 93 | Rh123 counter 87
O=C(Nc1cc(Cl)cc(Cl)c1)C(c1ccccc1)N1CCCCC1 (stereo not given)	WT yeast gro inh 66, MPTP inh 83 | Rh123 counter 98
Cc1cccc(NC(=O)Nc2ccc(S(N)(=O)=O)cc2)c1	none (no result: WT yeast gro inh)
Cc1ccc(NC(=S)NNc2ccc(C(=O)O)cc2[N+](=O)[O-])cc1C	MPTP inh 54 (no result: WT yeast gro inh, EBV gp42 block, CHOP inh) | Rh123 counter 64
COC(=O)c1cc(NC(=O)c2cc(C(C)(C)C)nn2Cc2ccc(F)cc2)ccc1N1CCOCC1	none (no result: WT yeast gro inh)
O=C(Nc1cc(Cl)cc(Cl)c1)N1CCCC1	MPTP inh 98 (no result: WT yeast gro inh) | Rh123 counter 93
COc1ccccc1NC(=O)Nc1nn(C)c2cccc(N(C)C)c12	none (no result: WT yeast gro inh)
O=S(=O)(Nc1nc(SCc2ccc(Cl)cc2)n[nH]1)c1ccc(F)cc1	none (no result: WT yeast gro inh)
CC1=CC(C)(C)N=C(Nc2nc(C)c3cc(C)cc(C)c3n2)N1	MPTP inh 95 | Rh123 counter 101
O=C1c2ccccc2C(=O)N1Cc1ccco1	none
CCc1cc(Cl)c(OC)c(C(=O)NC[C@@H]2CCCN2CC)c1O	MPTP inh 78! (no result: WT yeast gro inh, EBV gp42 block, CHOP inh) | Rh123 counter inactive | MPTP swell DR 9 | MPTP counter DR inactive
Fc1ccc(NC(=S)Nc2cc(-c3ccccc3)[nH]n2)cc1Cl	CHOP inh 70, NR3A LBD binder 26, MPTP inh 66 | Rh123 counter 82
CC(C)n1ncc2c(C(=O)Nc3cccc(C#N)c3)cc(C3CC3)nc21	MPTP inh 73.1 (no result: WT yeast gro inh, EBV gp42 block, CHOP inh) | Rh123 counter 85.4
NNC(=O)COc1cccc(Oc2ccccc2)c1	none
CCC(O)C1CCN(C(=O)c2cc(COc3ccc4ncccc4c3)on2)CC1 (stereo not given)	MPTP inh 92 | Rh123 counter 102
